We go through twelve molecules from ChEMBL document CHEMBL1156629, “Synthesis and discovery of high affinity folate receptor-specific glycinamide ribonucleotide formyltransferase inhibitors with antitumor activity” (J Med Chem, 2008).

Active and inactive are the calls of the source. No cut-off for these calls is given here.

Experiment [1] can be described thus: Antiproliferative activity against human RFC expressing Chinese hamster PC43-10 cells. As to conditions: Cricetulus griseus.
A further experiment has as its system R2. Description: Antiproliferative activity against human RFC expressing Chinese hamster R2 cells.
A short description of experiment [2]: Antiproliferative activity against human FRalpha expressing Chinese hamster RT16 cells in presence of folic acid. As to conditions: Cricetulus griseus.
The nature of experiment [3]: Antiproliferative activity against human FRbeta expressing Chinese hamster D4 cells in presence of folic acid. The settings on record: Cricetulus griseus.
Experiment [4] deals with KB. The experiment is described as follows: Antiproliferative activity against human RFC and FRalpha expressing human KB cells in presence of folic acid.
Experiment [5] deals with IGROV-1. The experiment is described as follows: Antiproliferative activity against human RFC and FRalpha expressing human IGROV1 cells.
Experiment [6] concerns IGROV-1. Description: Antiproliferative activity against human RFC and FRalpha expressing human IGROV1 cells in presence of folic acid.
In experiment [7] the target is T1, Reduced folate transporter (Homo sapiens) (UniProt P41440).
T1 sequence (whole entry): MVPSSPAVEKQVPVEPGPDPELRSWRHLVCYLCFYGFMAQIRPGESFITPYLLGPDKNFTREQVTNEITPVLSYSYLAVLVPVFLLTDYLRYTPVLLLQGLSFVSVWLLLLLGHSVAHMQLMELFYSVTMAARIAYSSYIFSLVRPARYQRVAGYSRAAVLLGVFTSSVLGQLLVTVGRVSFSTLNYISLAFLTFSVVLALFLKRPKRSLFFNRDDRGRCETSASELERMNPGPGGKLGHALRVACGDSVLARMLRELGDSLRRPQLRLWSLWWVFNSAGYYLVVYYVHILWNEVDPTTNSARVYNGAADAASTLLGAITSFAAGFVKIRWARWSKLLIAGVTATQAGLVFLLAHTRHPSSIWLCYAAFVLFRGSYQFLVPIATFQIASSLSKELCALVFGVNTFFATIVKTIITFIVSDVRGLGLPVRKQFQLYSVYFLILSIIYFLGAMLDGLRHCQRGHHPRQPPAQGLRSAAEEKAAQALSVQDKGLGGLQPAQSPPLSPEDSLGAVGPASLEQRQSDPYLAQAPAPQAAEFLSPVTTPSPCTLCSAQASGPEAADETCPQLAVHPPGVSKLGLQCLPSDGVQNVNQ
The experiment is described as follows: Inhibition of human RFC-mediated [3H]MTX transport expressed in Chinese hamster PC43-10 cells. Format: cell-based. Set-up: concentration or dose not given beside the values. As to conditions: concentration not given here.

Experiment [8] addresses Folate receptor alpha (Homo sapiens) (UniProt P15328). The experiment is described as follows: Displacement of [3H]folic acid from human FRalpha in Chinese hamster RT16 cells. The format is cell-based. The method in brief: (§1)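 Cells were acid-stripped (pH 3.5 acetate buffer) and washed in ice-cold HEPES-buffered saline, pH 7.4. They were then incubated 15 min at 0°C with 50 nM [3H]folic acid (0.5 Ci/mmol) and a range of unlabeled ligand concentrations. Bound label was normalized to Lowry protein. […] Mean of 3 experiments.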

Experiment [9] has as its target Folate receptor beta (Homo sapiens) (UniProt P14207). Description: Displacement of [3H]folic acid from human FRbeta in Chinese hamster D4 cells. The format is cell-based. The method in brief: as §1
Background: In a radioligand displacement assay an active substance lowers the binding of a labelled ligand.

The target in experiment [10] is T2, Trifunctional purine biosynthetic protein adenosine-3 (Mus musculus, UniProt Q64737).
T2 sequence (Q64737 whole entry): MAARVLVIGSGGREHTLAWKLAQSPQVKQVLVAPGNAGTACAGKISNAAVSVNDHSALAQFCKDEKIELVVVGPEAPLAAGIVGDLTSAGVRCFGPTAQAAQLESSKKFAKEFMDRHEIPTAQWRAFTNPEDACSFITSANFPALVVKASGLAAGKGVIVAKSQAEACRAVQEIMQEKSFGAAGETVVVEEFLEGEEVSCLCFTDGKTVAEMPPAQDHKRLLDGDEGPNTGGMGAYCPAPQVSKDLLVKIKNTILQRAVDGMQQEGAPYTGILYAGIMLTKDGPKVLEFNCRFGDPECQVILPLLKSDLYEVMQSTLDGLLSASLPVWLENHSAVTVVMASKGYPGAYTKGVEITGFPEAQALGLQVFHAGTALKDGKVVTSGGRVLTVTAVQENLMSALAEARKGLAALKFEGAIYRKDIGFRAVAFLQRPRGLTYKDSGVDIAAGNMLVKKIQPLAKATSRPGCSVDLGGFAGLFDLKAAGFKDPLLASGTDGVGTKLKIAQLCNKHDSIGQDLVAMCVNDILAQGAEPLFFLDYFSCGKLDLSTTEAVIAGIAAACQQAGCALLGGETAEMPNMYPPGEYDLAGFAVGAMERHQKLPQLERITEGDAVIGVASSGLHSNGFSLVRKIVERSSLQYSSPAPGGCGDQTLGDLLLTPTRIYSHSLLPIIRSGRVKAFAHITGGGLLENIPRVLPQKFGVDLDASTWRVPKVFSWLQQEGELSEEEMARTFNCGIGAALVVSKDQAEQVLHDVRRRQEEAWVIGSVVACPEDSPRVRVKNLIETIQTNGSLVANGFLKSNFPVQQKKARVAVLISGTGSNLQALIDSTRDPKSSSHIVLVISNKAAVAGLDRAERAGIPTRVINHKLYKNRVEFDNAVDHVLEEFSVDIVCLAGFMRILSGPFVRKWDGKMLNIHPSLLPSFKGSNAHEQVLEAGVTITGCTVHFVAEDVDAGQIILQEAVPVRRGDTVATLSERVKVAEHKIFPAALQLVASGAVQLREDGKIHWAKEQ
Description: Inhibition of mouse recombinant GARFTase.

In experiment [11] the target is T3, Trifunctional purine biosynthetic protein adenosine-3 (Homo sapiens, UniProt P22102).
T3 sequence (P22102 whole entry): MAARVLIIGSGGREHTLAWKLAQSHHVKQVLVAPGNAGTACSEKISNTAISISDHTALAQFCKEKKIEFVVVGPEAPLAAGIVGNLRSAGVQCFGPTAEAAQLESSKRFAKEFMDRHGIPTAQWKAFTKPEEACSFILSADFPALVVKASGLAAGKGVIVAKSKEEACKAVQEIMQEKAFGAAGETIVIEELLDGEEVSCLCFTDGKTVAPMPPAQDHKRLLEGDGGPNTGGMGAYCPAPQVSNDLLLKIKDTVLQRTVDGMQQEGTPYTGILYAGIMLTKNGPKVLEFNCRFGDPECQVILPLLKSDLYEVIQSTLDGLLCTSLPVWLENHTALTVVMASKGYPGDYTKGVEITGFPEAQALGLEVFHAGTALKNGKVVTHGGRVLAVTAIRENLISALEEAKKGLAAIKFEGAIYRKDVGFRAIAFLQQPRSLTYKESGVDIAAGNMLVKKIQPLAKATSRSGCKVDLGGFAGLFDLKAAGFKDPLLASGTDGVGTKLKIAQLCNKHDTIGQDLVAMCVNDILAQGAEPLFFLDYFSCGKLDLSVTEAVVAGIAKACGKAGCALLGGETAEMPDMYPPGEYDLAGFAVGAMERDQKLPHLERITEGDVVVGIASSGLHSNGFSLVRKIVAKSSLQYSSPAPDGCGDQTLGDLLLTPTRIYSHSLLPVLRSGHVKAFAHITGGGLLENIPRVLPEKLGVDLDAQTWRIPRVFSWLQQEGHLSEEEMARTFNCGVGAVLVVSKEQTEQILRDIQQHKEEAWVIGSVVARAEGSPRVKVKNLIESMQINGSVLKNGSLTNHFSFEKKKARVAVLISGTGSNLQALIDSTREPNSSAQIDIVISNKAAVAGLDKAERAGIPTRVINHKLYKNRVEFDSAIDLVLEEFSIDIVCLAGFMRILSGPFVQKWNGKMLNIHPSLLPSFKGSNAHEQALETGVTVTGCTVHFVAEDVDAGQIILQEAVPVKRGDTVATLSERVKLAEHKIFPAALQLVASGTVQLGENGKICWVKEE

Experiment [12] can be described thus: cells. The settings on record: Cricetulus griseus, RT16.
The nature of experiment [13]: cells. As to conditions: Cricetulus griseus, D4.
For experiment [14], the target named is T1, Reduced folate transporter (Homo sapiens). Description: Inhibition of human RFC-mediated [3H]MTX transport in Chinese hamster PC43-10 cells at 10 uM. Format: cell-based.
Experiment [15] concerns KB. The experiment is described as follows: cells. As to conditions: Homo sapiens, read-out: INH.
Experiment [16] relates to KB. The experiment is described as follows: cells. As to conditions: Homo sapiens.

Chain of Folate receptor beta (Homo sapiens) (P14207 17-230 limits assumed): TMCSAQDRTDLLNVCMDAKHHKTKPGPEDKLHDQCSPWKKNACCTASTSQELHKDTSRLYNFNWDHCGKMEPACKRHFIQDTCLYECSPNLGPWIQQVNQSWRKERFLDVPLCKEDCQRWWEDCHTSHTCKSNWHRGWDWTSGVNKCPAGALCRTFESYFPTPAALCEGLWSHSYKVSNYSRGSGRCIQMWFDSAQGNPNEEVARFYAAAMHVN
Chain of Folate receptor alpha (Homo sapiens) (P15328 25-234 limits assumed): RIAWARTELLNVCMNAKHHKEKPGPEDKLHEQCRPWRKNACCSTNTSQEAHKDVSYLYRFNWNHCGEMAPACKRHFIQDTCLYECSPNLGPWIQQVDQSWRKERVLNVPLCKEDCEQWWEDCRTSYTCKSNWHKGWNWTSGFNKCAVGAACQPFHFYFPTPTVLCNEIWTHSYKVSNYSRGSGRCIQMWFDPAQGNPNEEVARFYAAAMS

By IC50 is commonly meant the concentration that inhibits the measured activity by half. As for `Nc1nc2[nH]c(CCCCCCc3ccc(C(=O)N[C@@H](CCC(=O)O)C(=O)O)cc3)cc2c(=O)[nH]1`, the IC50 in experiment [1] is greater than 1000 nM; with R2, greater than 1000 nM; in [2], greater than 1000 nM; in experiment [3] it was greater than 1000 nM; with KB [4] it was greater than 1000 nM; in the experiment with IGROV-1 [5], 309 nM. Also, the half-maximal inhibitory concentration (IC50) was greater than 1000 nM in the experiment with IGROV-1 [6]; 2510 nM in experiment [10]; 8.6 nM in experiment [11]; 162 nM in “cells [12]”; 198 nM in the experiment “cells [13]”. This molecule also had an inhibition in experiment [7] of less than 20%. Also, the result in experiment [8] and in experiment [9] was Active.

As to `COc1cc(NCc2ccc3nc(N)nc(N)c3c2C)cc(OC)c1OC` [TRIMETREXATE], the half-inhibitory concentration (IC50) in experiment [3] amounted to 6.1 nM; in the experiment on IGROV-1 [6], 8.6 nM.

`Nc1nc2c(c(=O)[nH]1)C[C@@H](CCc1ccc(C(=O)N[C@@H](CCC(=O)O)C(=O)O)cc1)CN2` [LOMETREXOL]: the half-maximal inhibitory concentration (IC50) is 188 nM in [2] and 275 nM in experiment [3]. In [14], the inhibition turned out to be 60%.

As to `CN(Cc1cnc2nc(N)nc(N)c2n1)c1ccc(C(=O)N[C@@H](CCC(=O)O)C(=O)O)cc1` [METHOTREXATE], the inhibition in experiment [14] stood at 60%.

Regarding `Nc1nc2[nH]c(CCCCCc3ccc(C(=O)N[C@@H](CCC(=O)O)C(=O)O)cc3)cc2c(=O)[nH]1`, the IC50 (in [1]; in the experiment with R2; in experiment [2]; in experiment [3]; in the experiment with KB [4]; with IGROV-1 [6]) was greater than 1000 nM in each case. Besides, the concentration for half-maximal inhibition (IC50) in experiment [10] was 2260 nM; in experiment [11], 7.2 nM. In experiment [7], this molecule yielded an inhibition of less than 20%. Further, the outcome in experiment [8] and in experiment [9] was Active.

In the case of `Nc1nc2[nH]cc(CCc3ccc(C(=O)N[C@@H](CCC(=O)O)C(=O)O)cc3)c2c(=O)[nH]1` [PEMETREXED], in the experiment on IGROV-1 [6], the concentration for half-maximal inhibition (IC50) was 200 nM. Further, the inhibition in experiment [14] was found to be 60%.

Take `Cc1nc(=O)c2cc(CN(C)c3ccc(C(=O)N[C@@H](CCC(=O)O)C(=O)O)s3)ccc2[nH]1` [RALTITREXED]: the inhibition at 1 µM in the experiment with KB [15] was greater than 99%.

For the molecule `Nc1nc2[nH]c(CCCCc3ccc(C(=O)N[C@@H](CCC(=O)O)C(=O)O)cc3)cc2c(=O)[nH]1`, the IC50 in experiment [1] is greater than 1000 nM; in the experiment on R2, greater than 1000 nM; in experiment [2], greater than 1000 nM; in the experiment on KB [4] it was greater than 1000 nM; in the experiment with IGROV-1 [6], greater than 1000 nM; in [10], 150 nM. The same molecule came in with an inhibition in experiment [7] of less than 20%. In addition, the result in experiment [8] and in experiment [9] was Active. For the same molecule, the inhibition at 1 µM in the experiment with KB [15] was greater than 97%.

Consider `Nc1nc(=O)c2c([nH]1)NCC(CNc1ccc(C(=O)N[C@@H](CCC(=O)O)C(=O)O)cc1)N2C=O` (stereo partly specified), for which the inhibition in experiment [14] stood at 60%.

`Nc1nc2ccc3ccc(CNc4ccc5c(c4)CN([C@@H](CCC(=O)O)C(=O)O)C5=O)cc3c2c(=O)[nH]1`: the half-maximal inhibitory concentration (IC50) is greater than 1000 nM in experiment [2], 32 nM in the experiment with KB [4] and 5.8 nM in the experiment on KB [16].

For the molecule `Nc1nc2[nH]c(Cc3ccc(C(=O)N[C@@H](CCC(=O)O)C(=O)O)cc3)cc2c(=O)[nH]1`, the IC50 (in experiment [1]; in the experiment with R2; in experiment [2]; in experiment [3]; with KB [4]; in the experiment on IGROV-1 [5]) was greater than 1000 nM in each case. For the same molecule, the IC50 with IGROV-1 [6] is greater than 1000 nM; in [10] it was greater than 20000 nM; in experiment [11], greater than 1000 nM; in “cells [12]”, greater than 1000 nM; in the experiment “cells [13]”, greater than 1000 nM; in the experiment with KB [16] it was greater than 1000 nM. The molecule also returned an inhibition in [7] of less than 20%.

For the molecule `Nc1nc2[nH]c(CCCc3ccc(C(=O)N[C@@H](CCC(=O)O)C(=O)O)cc3)cc2c(=O)[nH]1`, the half-maximal inhibitory concentration (IC50) in experiment [1] was 304 nM; with R2, 448 nM; in [2] it was greater than 1000 nM; in experiment [3] it was greater than 1000 nM; in the experiment on KB [4], greater than 1000 nM; with IGROV-1 [6], greater than 1000 nM. Also, the IC50 in [10] worked out at 2440 nM. Moreover, the inhibition in experiment [7] is less than 20%. For the same molecule, the outcome in experiment [8] and in experiment [9] was Active.
